{"source": "paper PMC3983399", "about": "(Journal of Medicinal Chemistry, 2014)", "key": {"HDAC1": {"target": "HDAC1 (Homo sapiens, UniProt Q13547)", "sequence (Q13547 whole entry, species assumed)": "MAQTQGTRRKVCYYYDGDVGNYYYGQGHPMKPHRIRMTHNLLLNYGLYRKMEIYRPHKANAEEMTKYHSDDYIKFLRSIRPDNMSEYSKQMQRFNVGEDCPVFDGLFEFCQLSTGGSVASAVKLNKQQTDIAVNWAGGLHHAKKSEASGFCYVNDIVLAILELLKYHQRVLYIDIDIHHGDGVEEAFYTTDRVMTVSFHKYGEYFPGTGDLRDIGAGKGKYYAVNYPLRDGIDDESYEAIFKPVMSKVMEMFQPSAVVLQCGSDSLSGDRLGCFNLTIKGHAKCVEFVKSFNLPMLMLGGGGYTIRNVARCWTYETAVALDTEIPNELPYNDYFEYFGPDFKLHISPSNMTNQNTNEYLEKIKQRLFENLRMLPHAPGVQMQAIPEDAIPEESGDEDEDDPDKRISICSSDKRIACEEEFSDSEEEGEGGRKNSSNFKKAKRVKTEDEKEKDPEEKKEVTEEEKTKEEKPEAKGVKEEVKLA", "experiment": "HDAC inhibition, HDAC1", "assay_type": "biochemical", "conditions": "up to 100 μM, data not shown"}, "[1]": {"tested_on": "SKMEL-28 melanoma cell line", "experiment": "Hexosaminidase viability assay, SKMEL-28", "assay_type": "cell-based", "conditions": "Homo sapiens, SK-MEL-28, read-out: IC50 SKMEL-28, text", "method_in_brief": "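Cells in 96-well plates grown overnight, then treated 48 h with compound at 0–50 µM. Wells washed with PBS. Hexosaminidase substrate added for 30 min at 37 °C, followed by developer; absorbance read at 405 nm. Percent viability = (treated absorbance/control absorbance) × 100.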"}, "HDAC2": {"target": "HDAC2 (Homo sapiens, UniProt Q92769)", "sequence (Q92769 whole entry)": "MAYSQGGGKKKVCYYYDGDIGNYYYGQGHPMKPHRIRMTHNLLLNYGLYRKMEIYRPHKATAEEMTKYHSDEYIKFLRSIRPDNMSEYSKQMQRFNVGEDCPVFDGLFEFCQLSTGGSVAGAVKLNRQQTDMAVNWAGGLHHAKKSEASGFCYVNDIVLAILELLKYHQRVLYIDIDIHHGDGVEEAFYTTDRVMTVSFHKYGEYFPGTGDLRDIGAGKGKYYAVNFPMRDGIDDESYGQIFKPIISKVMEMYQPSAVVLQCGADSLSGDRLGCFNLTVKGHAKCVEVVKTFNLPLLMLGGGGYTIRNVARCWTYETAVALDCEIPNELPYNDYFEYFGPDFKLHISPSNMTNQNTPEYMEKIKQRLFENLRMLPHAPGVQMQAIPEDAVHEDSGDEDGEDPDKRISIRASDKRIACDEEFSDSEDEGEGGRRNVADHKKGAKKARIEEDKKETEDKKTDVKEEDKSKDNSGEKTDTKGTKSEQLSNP", "experiment": "HDAC inhibition, HDAC2", "assay_type": "biochemical", "conditions": "up to 100 μM, data not shown"}, "M14 melanoma cell line": {"tested_on": "M14 melanoma cell line", "experiment": "CellTiter-Glo viability assay, M14 cells", "assay_type": "cell-based", "method_in_brief": "(§1)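 Cells plated at 1250/well in serum-free medium (F12 for CHO-K1 and A549, DMEM for M14). Compounds given as 10-point 1:3 dilution series starting at 300 µM before addition, with gefitinib as assay control. Incubated 72 h at 37 °C, 5% CO2. CellTiter-Glo added, 15 min at room temperature, luminescence read. Normalized to media-only (0%) and 1% DMSO-treated cells (100%). Percent inhibition is the mean of three experiments ± SD.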"}, "HDAC6": {"target": "T1, HDAC6 (Homo sapiens, UniProt Q9UBN7)", "T1 sequence (Q9UBN7 1-1215)": "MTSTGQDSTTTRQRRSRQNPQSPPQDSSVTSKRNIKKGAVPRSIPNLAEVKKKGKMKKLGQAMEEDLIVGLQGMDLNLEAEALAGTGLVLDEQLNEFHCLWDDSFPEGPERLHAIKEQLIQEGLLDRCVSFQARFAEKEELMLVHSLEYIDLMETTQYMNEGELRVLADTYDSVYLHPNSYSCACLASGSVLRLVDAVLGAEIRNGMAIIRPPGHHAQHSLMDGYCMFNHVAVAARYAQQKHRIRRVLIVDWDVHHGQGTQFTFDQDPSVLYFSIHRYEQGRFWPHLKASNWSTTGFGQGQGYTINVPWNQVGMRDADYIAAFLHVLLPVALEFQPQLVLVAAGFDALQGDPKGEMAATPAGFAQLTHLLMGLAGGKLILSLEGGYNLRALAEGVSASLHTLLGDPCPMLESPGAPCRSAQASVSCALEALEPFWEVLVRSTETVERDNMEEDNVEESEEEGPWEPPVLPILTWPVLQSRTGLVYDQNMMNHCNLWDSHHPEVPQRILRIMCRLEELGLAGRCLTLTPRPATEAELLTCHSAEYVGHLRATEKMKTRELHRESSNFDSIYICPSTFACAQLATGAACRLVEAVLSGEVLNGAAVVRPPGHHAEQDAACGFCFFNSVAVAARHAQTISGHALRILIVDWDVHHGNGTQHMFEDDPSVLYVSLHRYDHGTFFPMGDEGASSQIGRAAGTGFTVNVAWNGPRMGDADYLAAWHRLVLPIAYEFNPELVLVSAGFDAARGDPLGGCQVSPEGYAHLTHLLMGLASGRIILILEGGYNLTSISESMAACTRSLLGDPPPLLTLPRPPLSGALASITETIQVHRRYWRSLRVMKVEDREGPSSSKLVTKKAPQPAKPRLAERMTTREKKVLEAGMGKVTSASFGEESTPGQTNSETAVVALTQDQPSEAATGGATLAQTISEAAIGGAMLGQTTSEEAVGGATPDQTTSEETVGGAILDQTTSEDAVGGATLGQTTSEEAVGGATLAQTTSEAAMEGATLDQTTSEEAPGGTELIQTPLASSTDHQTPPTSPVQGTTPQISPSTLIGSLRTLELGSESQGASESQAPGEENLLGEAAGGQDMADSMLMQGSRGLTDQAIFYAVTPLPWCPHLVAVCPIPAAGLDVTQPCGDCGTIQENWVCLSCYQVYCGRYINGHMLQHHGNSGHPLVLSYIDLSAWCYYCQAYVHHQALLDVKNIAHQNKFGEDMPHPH", "experiment": "HDAC inhibition, HDAC6", "assay_type": "biochemical", "conditions": "up to 100 μM, data not shown"}, "M14 cells": {"tested_on": "M14 cells", "experiment": "ApoTox-Glo triplex assay", "assay_type": "cell-based", "conditions": "for cytotoxicity response / effect on cell viability (live cell protease): early time point (4 h); for time of caspase activity spike: time points 4, 24, 48, 72 h", "method_in_brief": "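M14 #5 cells, 1250/well in serum-free DMEM, preincubated 4 h at 37 °C, 5% CO2. Compounds (1:3 serial dilutions) incubated 4, 24, 48 and 72 h alongside ionomycin, terfenadine and panobinostat controls. Viability/cytotoxicity reagent (400 µM GF-AFC, 400 µM bis-AAF-R110 in reagent) 30 min at 37 °C; fluorescence Ex400/Em505 (live-cell protease) and Ex485/Em520 (dead-cell protease). Then Caspase-Glo 3/7, 30 min at room temperature, luminescence.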"}, "[2]": {"tested_on": "melanoma cells with mutated Q61LNRAS and wild-type BRAF (M202 and M207)", "conditions": "up to 10 μM; cited from earlier work"}, "[3]": {"tested_on": "A549 nonsmall cell lung cancer cell line", "experiment": "CellTiter-Glo viability assay, A549 cells", "assay_type": "cell-based", "conditions": "Homo sapiens, A549, read-out: Inhibition % @ 100 μM A549", "method_in_brief": "as §1"}}, "data": [{"molecule": "O=C1NC[C@H](Cc2ccccc2)N(C[C@@H]2CCCN2C[C@H](Cc2ccccc2)N2C[C@H](Cc3ccc(O)cc3)N(CCC34CC5CC(CC(C5)C3)C4)C(=O)C2=O)C1=O", "note": "[Compound 2155-18]", "values": [{"measurement": "HDAC1 inhibition", "setting": "HDAC1", "value": "lack of HDAC inhibition"}, {"measurement": "IC50", "setting": "[1]", "value": "890 ± 70", "unit": "nM"}, {"measurement": "HDAC2 inhibition", "setting": "HDAC2", "value": "lack of HDAC inhibition"}, {"measurement": "IC50", "setting": "M14 melanoma cell line; Homo sapiens, M14, read-out: IC50 M14, Table 3, mean of three ± SD", "value": "890 ± 70", "unit": "nM"}, {"measurement": "HDAC6 inhibition", "setting": "HDAC6", "value": "lack of HDAC inhibition"}]}, {"molecule": "O=C1NC[C@H](Cc2ccccc2)N(C[C@@H]2CCCN2C[C@@H](CC2CCCCC2)N2C[C@H](Cc3ccc(O)cc3)N(CCc3ccccc3)C(=O)C2=O)C1=O", "note": "[Compound 2155-14]", "values": [{"measurement": "HDAC1 inhibition", "setting": "HDAC1", "value": "lack of HDAC inhibition"}, {"measurement": "HDAC2 inhibition", "setting": "HDAC2", "value": "lack of HDAC inhibition"}, {"measurement": "inhibition of M14 cell viability at highest tested concentration", "setting": "M14 melanoma cell line; 100 μM", "value": "not able to inhibit M14 cell viability fully"}, {"measurement": "cytotoxicity response", "setting": "M14 cells", "value": "no markers for apoptosis and cytotoxicity"}, {"measurement": "effect on cell viability (live cell protease)", "setting": "M14 cells", "value": "no effect on cell viability"}, {"measurement": "time of caspase activity spike", "setting": "M14 cells", "value": 24, "unit": "h"}, {"measurement": "HDAC6 inhibition", "setting": "HDAC6", "value": "lack of HDAC inhibition"}]}, {"molecule": "CCCS(=O)(=O)Nc1ccc(F)c(C(=O)c2c[nH]c3ncc(-c4ccc(Cl)cc4)cc23)c1F", "note": "[vemurafenib]", "values": [{"measurement": "activity against M202 and M207 melanoma cells", "setting": "[2]", "value": "inactive"}]}, {"molecule": "Cc1[nH]c2ccccc2c1CCNCc1ccc(/C=C/C(=O)NO)cc1", "note": "[panobinostat]", "values": [{"measurement": "cytotoxicity response", "setting": "M14 cells", "value": "no effect"}, {"measurement": "effect on cell viability (live cell protease)", "setting": "M14 cells", "value": "no effect"}, {"measurement": "time of caspase activity spike", "setting": "M14 cells", "value": "24 to 48", "unit": "h"}]}, {"molecule": "CCC[C@@H]1CNC(=O)C(=O)N1C[C@@H]1CCCN1C[C@H](Cc1ccc(O)cc1)N1C[C@@H](Cc2ccc(O)cc2)N(CC(CC)c2ccccc2)C(=O)C1=O", "note": "(some centres unmarked) [Compound 2]", "values": [{"measurement": "inhibition at 100 µM", "setting": "[3]", "value": 0, "unit": "%"}, {"measurement": "inhibition at 100 µM", "setting": "M14 melanoma cell line; Homo sapiens, M14, read-out: Inhibition % @ 100 μM M14", "value": "14 ± 3", "unit": "%"}]}, {"molecule": "CC(C)(C)c1ccc(C(O)CCCN2CCC(C(O)(c3ccccc3)c3ccccc3)CC2)cc1", "note": "(centres unmarked) [terfenadine]", "values": [{"measurement": "cytotoxicity response", "setting": "M14 cells", "value": "cytotoxicity spike"}, {"measurement": "effect on cell viability (live cell protease)", "setting": "M14 cells", "value": "early loss of cell viability"}, {"measurement": "time of caspase activity spike", "setting": "M14 cells", "value": "4 to 24", "unit": "h"}]}, {"molecule": "CCC[C@H]1CNC(=O)C(=O)N1C[C@@H]1CCCN1C[C@@H](CC1CCCCC1)N1C[C@H](Cc2ccc(O)cc2)N(CCc2ccccc2)C(=O)C1=O", "note": "[Compound 2155-17]", "values": [{"measurement": "selectivity for M14 over A549 cells", "setting": "M14 melanoma cell line; ratio of IC50", "value": "approximately 5 fold"}, {"measurement": "selectivity for M14 over CHO-K1 cells", "setting": "M14 melanoma cell line; ratio of IC50", "value": "more than 10 fold"}]}, {"molecule": "C[C@H](CCC(=O)O)C[C@H](C)C[C@H](C)C(=O)/C=C(\\O)[C@H](C)C[C@H](C)C/C=C/[C@@H](C)[C@@H](O)[C@@H](C)[C@@H](O)C[C@@H]1CC[C@@](C)([C@H]2CC[C@@](C)([C@@H](C)O)O2)O1", "note": "[ionomycin]", "values": [{"measurement": "cytotoxicity response", "setting": "M14 cells", "value": "strong cytotoxicity response"}, {"measurement": "effect on cell viability (live cell protease)", "setting": "M14 cells", "value": "dose-dependent loss of viability"}, {"measurement": "time of caspase activity spike", "setting": "M14 cells", "value": "did not induce a spike in caspase activity"}]}]}
